Compounds with a hit are over-represented: about 3.3% of the library has one in this group of screens.
SIAE primary: inhibitors of human sialic acid acetylesterase SIAE; inhibition, % at 9.66 µM; Q9HAT2; AID 1053197; 370,000 compounds, 0.69% hits; SIAE FP-Rh probe binding, fluorescence polarization;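 active = inhibition above a cutoff: mean of compounds within the control limits plus 3 SD of those, cut at about 17% in these data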
TCR CD3 inh: blocks the human TCR-CD3 interaction | TAMRA-labeled TCR probe fluorescence, biochemical | inhibition, % at 9.4 µM | 360,000 compounds, 0.37% hits | AID 651800; in the data active = inhibition above about 19%;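 note: recombinant mutant TCR 2C K166C tagged with TAMRA read by polarization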
PRMT1 FP inh: PRMT1 (human) inhibition, primary screen; AID 652257; inhibition, % at 2.79 µM; Q99873; recombinant PRMT1, activity-based probe fluorescence polarization; 370,000 compounds, 1.3% hits;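 active = inhibition above about 21% made by adding two undisclosed values, limit read from the data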
Target sequence (Q99873 whole entry, looked up): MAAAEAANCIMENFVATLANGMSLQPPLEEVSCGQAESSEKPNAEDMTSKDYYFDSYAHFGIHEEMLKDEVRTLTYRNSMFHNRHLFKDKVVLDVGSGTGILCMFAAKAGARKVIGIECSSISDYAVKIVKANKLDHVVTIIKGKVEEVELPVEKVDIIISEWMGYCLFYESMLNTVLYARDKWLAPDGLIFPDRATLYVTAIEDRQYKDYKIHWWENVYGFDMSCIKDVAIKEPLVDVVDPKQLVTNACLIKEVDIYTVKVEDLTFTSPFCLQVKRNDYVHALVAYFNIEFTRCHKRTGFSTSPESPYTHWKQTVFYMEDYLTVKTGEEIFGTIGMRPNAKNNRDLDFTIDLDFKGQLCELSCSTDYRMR
rCAG binder: molecules binding r(CAG) RNA repeats | AID 651821 | 370,000 compounds, 1.3% hits | inhibition, % at 3 µM | r(CAG) RNA repeat, TO-PRO-1 dye displacement fluorescence;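 active = inhibition above the plate cutoff, the mean of all test compounds on that plate plus 3 SD, cut at about 35% in these data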;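 note: higher means more dye released from RNA so lower well fluorescence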
mABHD4 FP: inhibitors of mouse ABHD4. Q8VD66. purified mABHD4, FP-Rh probe fluorescence polarization. inhibition, % at 8.92 µM. 370,000 compounds, 0.54% hits. AID 720543;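 active = inhibition exceeding the mean over every tested compound plus 3 SD, cut at about 30% in these data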
Target sequence (Q8VD66 whole entry, looked up): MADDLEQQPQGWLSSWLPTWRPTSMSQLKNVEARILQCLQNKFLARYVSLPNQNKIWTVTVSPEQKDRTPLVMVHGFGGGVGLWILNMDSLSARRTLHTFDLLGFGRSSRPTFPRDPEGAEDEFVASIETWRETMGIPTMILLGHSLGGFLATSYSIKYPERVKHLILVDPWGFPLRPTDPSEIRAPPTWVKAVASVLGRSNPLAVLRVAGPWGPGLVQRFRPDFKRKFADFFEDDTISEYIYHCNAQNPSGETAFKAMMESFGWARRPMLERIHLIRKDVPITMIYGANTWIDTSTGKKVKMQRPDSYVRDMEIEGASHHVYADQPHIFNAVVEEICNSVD
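Assay system: Wild-type mouse ABHD4 protein | Medium: HEPES pH 7.0 buffer, 150 mM NaCl, 0.01% Pluronic F-127 | Incubation: Enzyme–compound pre-incubation 45 min, then probe 60 min, both 25 °C | Technique: Fluorescence polarization with parallel and perpendicular emission, 525/598 nm | Evaluation: % inhibition of FP-Rh probe binding versus controls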
rCAG bind conf: r(CAG) RNA repeat binding, confirmation; 4,300 compounds, 70% hits; TO-PRO-1 dye displacement fluorescence; shares compounds with rCAG binder; inhibition, % at 3 µM; AID 652065;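 active = inhibition above a per-plate cutoff, the mean inhibition of sample wells plus 3 SD, cut at about 35% in these data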;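 note: loss of TO-PRO-1 fluorescence as compound displaces dye from 1x1 AA loop RNA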
DNA CAG counter: counter-screen for rCAG RNA binders: DNA CAG dye complex inhibitors. inhibition, % at 3 µM. shares compounds with rCAG binder. d(CAG) DNA oligo TO-PRO-1 dye displacement, fluorescence. AID 652068. 4,300 compounds, 94% hits;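 active = inhibition above its plate's cutoff, the mean test-well inhibition plus 3 SD, cut at about 4.8% in these data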;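 note: hits displace the dye from DNA and so lower well fluorescence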
PRMT1 confirm: confirmation of human PRMT1 inhibitors | shares compounds with PRMT1 FP inh | 3,300 compounds, 42% hits | recombinant His-PRMT1, activity-based probe fluorescence polarization | AID 687036 | inhibition, % at 2.79 µM;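 active = mean inhibition across replicates above the hit cutoff derived for the earlier primary screen, cut at about 22% in these data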
ABHD4 confirm: confirmation of mouse ABHD4 inhibitors; shares compounds with mABHD4 FP; purified mABHD4, FP-Rh probe fluorescence polarization; inhibition, % at 8.92 µM; 1,800 compounds, 55% hits; AID 720658;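 active = mean inhibition across replicates above the hit cutoff set in the primary screen, cut at about 30% in these data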
Hits are given with their value; - = inactive; . = not tested or not shown.

SMILES | SIAE primary | TCR CD3 inh | PRMT1 FP inh | rCAG binder | mABHD4 FP | rCAG bind conf | DNA CAG counter | ABHD4 confirm | others
O=C(Cc1ccc(F)cc1)N/N=C/c1ccc(-c2ccc(Cl)c(C(=O)O)c2)o1 | - | - | - | - | - | . | . | .
Nc1nc(-c2ccccc2)c(N=Nc2cccc3ccccc23)s1 | - | - | - | 35.4 | 48.7 | - | 18.4 | 58.5
CCOC(=O)CCC(=O)Nc1ccc(S(=O)(=O)N2CCc3ccccc32)cc1 | - | - | - | - | - | . | . | .
O=C(O)c1ccc(N=Nc2c(O)[nH]c3ccc(Br)cc23)cc1 | - | - | - | - | - | . | . | .
CC1(C)c2ssc(=S)c2-c2ccccc2N1C(=O)CSC1=NCCS1 | - | - | - | - | - | . | . | .
O=[N+]([O-])c1cccc(N=Cc2ccccc2)c1 | - | - | - | - | - | . | . | .
NNC(=S)Nc1cccc(-c2n[nH]c(=S)o2)c1 | - | - | 33.5 | 51.0 | 35.5 | - | 6.8 | - | PRMT1 confirm=-
Cc1ccc(S(=O)(=O)N2[C@@H](c3ccccc3F)C(C(=O)O)=CC[C@H]2c2ccc(C(C)C)cc2)cc1 | - | - | - | 76.8 | 32.8 | 81.1 | 47.1 | -
CCC[C@H]1[C@@H](OC(=O)NCc2ccc(Cl)cc2)CC[C@@]23CCCN2C(=O)CCC[C@@H]13 | - | . | - | . | - | . | . | .
COc1ccc(/C=C2\SC(c3ccc(C)cc3)=NC2=O)cc1OC | - | - | - | - | - | . | . | .
O=C(CSc1nnc(COc2ccccc2)n1Cc1ccco1)Nc1ccc(OCc2ccccc2)cc1 | - | . | - | - | - | . | . | .
COc1cccc(CNc2ccccn2)c1O | - | - | - | - | - | . | . | .
O=C1OC(c2ccccc2)(c2cc(Br)c(O)c(Br)c2)c2ccccc21 (stereo unspecified) | - | - | - | 49.8 | 35.1 | 57.1 | 15.7 | 31.7
COc1cc(/C=C2/C(=O)NN(c3ccc(Cl)c(Cl)c3)C2=O)cc([N+](=O)[O-])c1O | - | - | 26 | 99 | 60 | 66 | 23 | 80 | PRMT1 confirm=-
CCn1c(O)c(C=NCc2ccccc2)sc1=S | - | - | - | - | - | . | . | .
O=C(NCCCN1CCN(c2ccc(F)cc2)CC1)NCc1ccccc1 | - | . | - | - | - | . | . | .
O=C(O)COc1ccccc1/C=N/Nc1ccc(S(=O)(=O)Nc2ccc(Cl)cc2)cc1[N+](=O)[O-] | - | - | - | 84.3 | 62.7 | 90.9 | 70.1 | 78.9
Cc1ccc(C(=O)N/C(=C/c2ccco2)C(=O)N2CCCCCC2)cc1 | - | - | - | - | - | . | . | .
O=C(O)c1cccc(NN=C2c3ccccc3-c3ccccc32)c1 | - | - | - | 86.8 | 56.4 | 80.8 | 46.8 | 49.1
O=[N+]([O-])c1cc2no[n+]([O-])c2cc1N1CCCCC1 | - | - | - | 44.0 | 55.2 | - | - | 50.8
N#C/C(=C\c1ccc(O)c([N+](=O)[O-])c1)c1nc2ccccc2s1 | - | - | - | 88.2 | 30.3 | 82.5 | 43.1 | 70.7
C/C(=N\Nc1ccc(C(=O)O)cc1)c1ccc2c(c1)Nc1ccccc1S2 | - | - | - | 39.2 | 43.4 | 86.5 | 58.7 | 77.4
COC(=O)[C@]12C[C@H](CC(=O)N3CCN(C(=O)c4ccco4)CC3)C(=O)N(Cc3ccccc3)C1=C[C@H](COCc1ccccc1)O[C@@H]2C | - | . | - | - | - | . | . | .
Nc1scc2c(C(=O)N/N=C/c3ccc(Cl)cc3)nn(-c3ccccc3)c(=O)c12 | - | - | 22 | 41 | 44 | - | 16 | -
CC1(C)CC(=O)C=C(Nc2ccccc2O)C1 | - | - | - | - | - | . | . | .
SMILES | SIAE primary | TCR CD3 inh | PRMT1 FP inh | rCAG binder | mABHD4 FP | rCAG bind conf | DNA CAG counter | ABHD4 confirm | others
NC(=O)c1ccc(Nc2nc(C(N)COCc3ccccc3)cs2)cc1 (stereo unspecified) | - | - | - | - | - | . | . | .
C/C(=N/NC(=O)CSc1nnc(-c2ccccc2)n1-c1ccc(Cl)cc1)c1cccc(O)c1 | - | . | - | - | - | . | . | .
CN(C)N1C(N)=C(C#N)C(c2ccccc2)C2=C1CCCC2=O (stereo unspecified) | - | - | - | - | - | . | . | .
Nn1cc(-c2ccccc2)nc1SCC(=O)Nc1cccc(S(N)(=O)=O)c1 | - | - | - | - | - | . | . | .
Cc1cccnc1Nc1nc(-c2ccc(O)c(O)c2)cs1 | - | - | - | 38.4 | 35.2 | 54.3 | 19.3 | 43.2
O=C(O)c1ccc(/C=N/NC(=O)c2cc3ccccc3cc2O)cc1 | - | - | - | 47.0 | 31.4 | - | 7.6 | -
COc1cc(/C=N/NC(=O)C(Cc2c[nH]c3ccccc23)NC(=O)OCc2ccccc2)cc([N+](=O)[O-])c1O (stereo unspecified) | 64.5 | - | - | 83.4 | 45.4 | 81.0 | 47.5 | 91.8
COc1cccc(Nc2nc(-c3sc(C)nc3C)cs2)c1 | - | - | - | - | - | . | . | .
CC(=O)C1=CCC(c2ccc(C)cc2)N(S(=O)(=O)c2ccc(Cl)cc2)C1 (stereo unspecified) | - | - | - | - | - | . | . | .
COc1cc([N+](=O)[O-])cc(/C=N/NC(=O)C(C)Nc2cccc3ccccc23)c1O (stereo unspecified) | - | - | - | 79.2 | 33.3 | 66.7 | 30.1 | 38.9
CCN=C1SC(CC(=O)NC(N)=O)C(=O)N1CC (stereo unspecified) | - | - | - | - | - | . | . | .
CCOC(=O)[C@@]12CN(C(=O)OC(C)(C)C)CC=C1N(Cc1ccc(OC)cc1)C(=O)[C@H]2CC(=O)NCc1ccc(C)o1 | - | . | - | - | - | . | . | .
O=S(=O)(Nc1cccc2c1ccc1cccn12)c1cccs1 | - | - | - | 38.3 | 34.1 | - | 12.8 | -
CC(C)C1Nc2ccc(C(=O)O)cc2C2C=CCC21 (stereo unspecified) | - | - | - | 55.8 | 44.5 | - | 7.3 | 37.5
COc1cccc(N2CC(=O)N(c3cccc(OC)c3)CC2=O)c1 | - | - | - | - | - | . | . | .
CCN(CC)S(=O)(=O)c1ccc(N/N=C/c2ccccc2OCC(=O)O)c([N+](=O)[O-])c1 | - | - | - | 74.5 | 34.7 | 74.6 | 35.9 | 44.1
O=C(O)c1cc(NN=C2c3ccccc3-c3ccccc32)ccc1Cl | - | - | - | 92.6 | 38.9 | 80.7 | 50.1 | 44.8

Bioassay records as filed in PubChem BioAssay.
